Shown is part of a subset that was picked to be rich in hits.
H69AR growth 86K: proliferation blockers of H69AR lung cancer cells, primary screen, cell-based, human, 86K library; actives 6% (n = 85,000); viability, % at 10 µM; H69AR lung tumor viability, ATP luminescence, 72 h; hits give low values;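 active means viability at or below 40%; inactive means viability above 40%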;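 further: multidrug resistant small cell line overexpressing MRP-1 efflux transporter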
Lung fibro prol: antiproliferative effect on LL 47 fibroblasts – human, LL 47 cells, CellTiter-Glo luminescence, primary screen; LL 47 human lung fibroblast viability, ATP luminescence; hits give low values; actives 1.1% (n = 85,000); viability, % at 10 µM;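 active means viability at or below 50% in the single dose screen; inactive means viability above 50%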;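 further: compound exposure lasted 72 h before the ATP readout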
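Times – overnight cell rest, 72 h compound treatment at 37 °C · Test system – human lung fibroblast line LL 47, low passage · Amount – 1,150 cells in each well · Controls – cell-only wells, no compound · Doses – 0.1% DMSO in all compound wells · Measured by – CellTiter-Glo luminescence · Buffer or medium – IMEM plus 15% FBS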
bCat KO growth: primary screen for growth suppressors in beta-catenin knockout HCT116 cells (colon tumor, human). HCT116 beta-catenin knockout viability, CellTiter-Glo, 60 h; hits give low values. viability, % at 10 µM. actives 1.5% (n = 140,000). AID 818, 2007;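 active means viability at or under a set limit, the compound median less 4 SD, cut at about 6% in these data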
PTEN del growth: growth suppression of PTEN-null HCT116, primary screen, cell-based, CellTiter-Glo | HCT116 PTEN-null viability, 60 h; hits give low values | viability, % at 10 µM | actives 1.2% (n = 140,000);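 active means viability at or below a set limit, 4 SD under the median of all tested compounds, cut at about 3.7% in these data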;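 further: PTEN knockout HCT116 line with beta catenin targeted HCT116 as companion control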
HUVEC inhibit: inhibitors of HUVEC proliferation, primary screen, cell-based, 384-well | CellTiter-Glo luminescence, 72 h; hits give low values | viability, % at 10 µM (by protocol) | actives 1.1% (n = 86,000);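 active means viability at or below 30%; inactive means viability above 30%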
A number is an active result; 0 = inactive; - = not tested or not shown.

SMILES	H69AR growth 86K	Lung fibro prol	bCat KO growth	PTEN del growth	HUVEC inhibit
CCOc1ccc(-c2nnc(NC(=O)c3ccc(OCC(C)C)c(OC)c3)o2)cc1	29	0	0	0	19
CCc1nc(SCC(=O)Nc2nccs2)c2oc3ccccc3c2n1	13.2	0	0	0	0
COc1ccc(/C=C/C(=O)c2ccc(O)cc2)cc1COc1ccc(F)cc1	-	-	0	0	-
O=S(=O)(NCCOCC(F)(F)C(F)F)c1ccc2oc3ccccc3c2c1	0	0	0	0	0
S=C1NCCOCCNC(=S)NCCOCCOCCOCCN1	-	-	0	0	-
O=C(Nc1ccc2nc(-c3ccco3)[nH]c2c1)c1cccs1	40	0	0	0	0
CCCCNC(C(=O)Nc1ccc([N+](=O)[O-])cc1Br)c1ccccc1 (stereo not drawn)	-	-	0	0	-
CCC1=Nc2cc(C(=O)NCc3ccco3)ccc2Sc2ccc(C)cc21	-	-	0	0	-
COc1cc(-c2nnc(COc3ccc4cc(Br)ccc4c3)o2)cc(OC)c1OC	23.8	-	0	0	0
c1ccc2sc(N3CCOCC3)nc2c1	0	0	0	-	0
C1=C(c2ccc(-c3ccccc3)cc2)Nc2ncnn2C1c1ccco1 (stereo not drawn)	18.4	0	0	0	0
CC(C)N(C(=O)C(F)(F)F)C(C(=O)NC1CCCCC1)c1ccncc1 (stereo not drawn)	0	0	0	0	0
O=S(=O)(c1ccc(Br)c2nsnc12)N1CCOCC1	-	-	0	0	-
c1ccc2c(CCNc3ncnc4nc[nH]c34)c[nH]c2c1	20	0	0	0	0
COc1cccc(C(=O)Nc2ncc3c(n2)CC(c2ccc(OC)cc2OC)CC3=O)c1 (stereo not drawn)	18	0	0	0	0
c1ccc(-c2csc(Nc3cccnc3)n2)nc1	0	0	0	0	0
CSc1nsc(/C=C/Nc2cccc(Cl)c2)c1C#N	29	0	0	0	0
O=C(Nc1ccc(OCC(F)(F)C(F)F)c(C(F)(F)F)c1)c1ccccc1O	-	-	5.2	0	-
CCCCC(=O)N/N=C/c1ccc(N2CCOCC2)c([N+](=O)[O-])c1	-	-	0	0	-
COc1ccc(OC)c(NC(=O)c2cc(-c3cc(Cl)ccc3O)n[nH]2)c1	1.2	0	0	0	0
Cc1cc(=O)n2c3c(sc2n1)C(=O)N(Cc1ccccc1)C3=O	1.1	0	0	0	0
CCSC1=C(C#N)C(c2cccs2)C(C(=O)OC)=C(C)N1 (stereo not drawn)	0	0	0	0	0
Cc1ccccc1Cc1c(C)nc2nc(SCC(=O)NCc3ccco3)nn2c1C	-	-	0	0	-
COc1ccc(Cl)cc1Nc1nc(-c2sc(NC(=O)c3ccccc3)nc2C)cs1	-	-	1.2	1.1	-
CC(=O)Oc1ccc2ccccc2c1C(NC(=O)Cc1ccccc1)c1ccccc1Cl (stereo not drawn)	-	-	3.9	1.4	-
SMILES	H69AR growth 86K	Lung fibro prol	bCat KO growth	PTEN del growth	HUVEC inhibit
O=C(Cc1cccs1)NCCSc1c(-c2ccc(Cl)cc2)[nH]c2ccccc12	-	-	4.7	0	-
CC1CCCC(C)N1C(=O)COC(=O)C(Cc1ccccc1)NC(=O)c1cccs1 (stereo not drawn)	-	-	0	0	-
N=c1c(C(=O)NCc2ccc(F)cc2)cc2c(=O)n3ccccc3nc2n1Cc1ccco1	-	-	0	0	-
COc1ccccc1-c1c(C)nn2c(N3CCC(C(N)=O)CC3)cc(C)nc12	0	0	0	0	0
CC1(C)CC(=O)c2sc(NC(=O)CCS(=O)(=O)c3ccccc3)nc2C1	1.1	0	3.6	3.7	0
CCN1C(=O)/C(=C2/Sc3ccc(OC)cc3N2C)SC1=Nc1ccc(C(C)=O)cc1	0	0	-	-	0
CCc1nc(SCC(=O)N2CCCc3ccccc32)c2oc3ccccc3c2n1	0	0	0	0	0
CCOc1ccc(Br)cc1C1C(C(=O)OC)=C(N)Oc2cc(N(C)C)ccc21 (stereo not drawn)	25.4	0	0	0	0
COCCCN(C(=S)Nc1cc(C)cc(C)c1)C(C)c1ccncc1 (stereo not drawn)	-	-	0	0	-
CCOc1ccc2nc(NC(=O)C3CCN(c4cnccn4)CC3)sc2c1	33.7	0	0	0	0
c1ccc(Cn2ncc3c(NCc4ccco4)ncnc32)cc1	0	0	0	0	0
CCOc1cc2[nH]c(=O)n(Cc3cccc(OC)c3)c(=O)c2cc1OCC	20.9	0	0	0	0
CCCCC(=O)Nc1ccc(C(=O)Nc2ccc(S(=O)(=O)N3CCCC3)cc2)cc1	0	42	0	0	0
Cc1c(/C=C/C(=O)c2ccc(Cl)s2)cnn1C	0	0	0	0	0
Cc1ccc(OCCOCCN(C)C)c(Cl)c1	-	-	0	0	-
Cc1cc(C)n(C(=O)CNc2ccc(C)c(C)c2)n1	0	0	0.9	1.4	0
CCCCOc1ccc(-c2cc(C(=O)NNC(=S)NCC)c3ccccc3n2)cc1	-	-	1.6	1.8	-
Cc1ccc(S(=O)(=O)/C(C#N)=C/c2c(Oc3ccc(Cl)cc3)nc3c(C)cccn3c2=O)cc1	-	-	2.7	2.0	-
CC(=O)N(C)C1=C(N2CCOCC2)C(=O)c2ccccc2C1=O	-	-	0.7	0.8	-
CC(=O)NC(c1ccco1)c1ccc2cccnc2c1O (stereo not drawn)	0	2.2	5.1	0	4.6
O=C(CC(=O)c1ccccc1O)c1ccc(F)cc1	-	-	0	0	-
CCc1nnc(NC(=O)c2ccc(S(=O)(=O)N(CC(C)C)CC(C)C)cc2)o1	25	0	0	0	0
CCOC(=O)CC(NS(=O)(=O)Cc1ccccc1)c1ccc(C)cc1 (stereo not drawn)	-	-	0	0	-
CC(=O)N1N=C(C)CC1c1ccc(O)cc1 (stereo not drawn)	-	-	0	0	-
CCOC(=O)c1cc(-c2ccc(C)cc2)n(CCC(=O)N2CCN(c3ccccn3)CC2)c1C	-	-	0	0	-
CC1Cc2ccccc2N1C(=O)CSc1nnc(-c2ccccc2)c(-c2ccccc2)n1 (stereo not drawn)	-	-	0	0	-
CN(C(=O)COC(=O)c1cc(NS(=O)(=O)c2cc([N+](=O)[O-])ccc2Cl)ccc1O)C1CCCCC1	-	-	0	0	-
CCOc1ccc(N2C(=O)CC(Sc3ncccn3)C2=O)cc1 (stereo not drawn)	0	0	0	0	0
Cc1ccc(Nc2nnc(SC(C)C(=O)Nc3c(C)n(C)n(-c4ccccc4)c3=O)s2)cc1 (stereo not drawn)	-	-	0	0	-

From PubChem BioAssay
